Laboratory results as given in ChEMBL document CHEMBL1139367, “A novel histone acetyltransferase inhibitor modulating Gcn5 network: cyclopentylidene-[4-(4'-chlorophenyl)thiazol-2-yl)hydrazone” (2009).
Active and inactive are the calls of the source. No cut-off for these calls is given here.

Experiments:
[1] = biological target: Histone acetyltransferase KAT2A (Homo sapiens) (UniProt Q92830); assay: Inhibition of human recombinant Gcn5 assessed as reduction in acetylated histone H3 level at 0.2 mM by Western blot analysis in presence of histone H3
Summary of the method: (§1)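 Tube reaction of human recombinant Gcn5 (50 ng) with 1 mM acetyl-CoA and histone H3 (100 or 200 ng). Buffer: 50 mM Tris-HCl pH 8.0, 0.1 mM EDTA, 50 mM KCl, 1 mM DTT, 5% glycerol. Incubated 1 h at 28 °C with or without compound, then 15% SDS-PAGE and blotting. Blots were probed serially with anti-acetyl-lysine and anti-acetyl-H3 antibodies.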

[2] = biological target: Histone acetyltransferase KAT2A (Homo sapiens) (UniProt Q92830); assay: Inhibition of human recombinant Gcn5 assessed as reduction in acetylated histone H3 level at 0.2 mM by Western blot analysis; summary of the method: as §1
[3] = biological target: Histone acetyltransferase KAT2A (Homo sapiens) (UniProt Q92830); assay: Inhibition of human recombinant Gcn5 assessed as reduction in acetylated histone H3 level at 0.8 mM by Western blot analysis in presence of increased concentration of acetyl-CoA
Saccharomyces cerevisiae [4] = assay: Decrease in global histone H3 acetylation in wild type Saccharomyces cerevisiae S288C at 0.8 mM after 24 hrs at 28 degC by hybridization assay; assay type: functional; parameters: scale not given: the % may be the effect or the level left
Summary of the method: (§2)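 Wild-type S288c yeast grown 24 h at 28 °C in YEPD with 1% DMSO, with or without compound added to the medium. Bulk proteins were extracted by an alkaline protocol, run on 15% SDS-PAGE and blotted. Blots were probed for acetylated H3, H4 and H3-K14Ac, with ECL detection. Signals were normalized to Ada2p and quantified densitometrically.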

Saccharomyces cerevisiae [5] = assay: Growth inhibition of Saccharomyces cerevisiae gcn5E173H mutant at 0.2 to 1 mM after 48 hrs at 28 degC by growth spot assay; assay type: functional, organism-based
Summary of the method: (§3)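 Exponentially growing yeast cells at 0.2 OD/mL were serially diluted 1/5. They were spotted on solid YEPD (2% agar) containing 1% DMSO, with compound added from a 100 mM DMSO stock at increasing concentrations. Plates were incubated at 28 °C. Each mutant was compared with its isogenic wild type (S288c, YMK986 or SB819).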

Saccharomyces cerevisiae [6] = assay: Growth inhibition of Saccharomyces cerevisiae SB0-deltabr mutant at 0.2 to 1 mM after 48 hrs at 28 degC by growth spot assay; assay type: functional, organism-based; summary of the method: as §3
Saccharomyces cerevisiae [7] = assay: Reduction of global histone H4 acetylation in wild type Saccharomyces cerevisiae S288C at 0.8 mM after 24 hrs at 28 degC by hybridization assay; assay type: functional, organism-based; summary of the method: as §2
Saccharomyces cerevisiae [8] = assay: Inhibition of global histone H3 acetylation in Saccharomyces cerevisiae gcn5delta mutant at 0.8 mM after 24 hrs at 28 degC by hybridization assay; assay type: functional, organism-based
Saccharomyces cerevisiae [9] = assay: Inhibition of histone H3 acetylation at H3-AcK14 site in wild type Saccharomyces cerevisiae S288C at 0.8 mM after 24 hrs at 28 degC by hybridization assay; assay type: functional, organism-based; summary of the method: as §2
[10] = biological target: Histone acetyltransferase KAT2A (Homo sapiens) (UniProt Q92830); assay: Inhibition of human recombinant Gcn5 assessed as reduction in acetylated histone H3 level at 0.8 mM by Western blot analysis in presence of 200 ng histone H3; summary of the method: as §1
[11] = biological target: Histone acetyltransferase KAT2A (Homo sapiens) (UniProt Q92830); assay: Inhibition of human recombinant Gcn5 assessed as reduction in acetylated histone H3 level at 0.8 mM by Western blot analysis; summary of the method: as §1
Saccharomyces cerevisiae [12] = assay: Growth inhibition of Saccharomyces cerevisiae gcn5delta mutant at 0.2 to 1 mM after 48 hrs at 28 degC by growth spot assay; assay type: functional, organism-based; summary of the method: as §3
Saccharomyces cerevisiae [13] = assay: Growth inhibition of wild type wild type Saccharomyces cerevisiae SB819 at 0.2 to 1 mM after 48 hrs at 28 degC by growth spot assay; assay type: functional, organism-based; summary of the method: as §3
Saccharomyces cerevisiae [14] = assay: Inhibition of histone H3 acetylation at H3-AcK14 site in Saccharomyces cerevisiae gcn5delta mutant at 0.8 mM after 24 hrs at 28 degC by hybridization assay; assay type: functional, organism-based

Chain of Histone acetyltransferase KAT2A (Homo sapiens) (Q92830 2-837 limits assumed): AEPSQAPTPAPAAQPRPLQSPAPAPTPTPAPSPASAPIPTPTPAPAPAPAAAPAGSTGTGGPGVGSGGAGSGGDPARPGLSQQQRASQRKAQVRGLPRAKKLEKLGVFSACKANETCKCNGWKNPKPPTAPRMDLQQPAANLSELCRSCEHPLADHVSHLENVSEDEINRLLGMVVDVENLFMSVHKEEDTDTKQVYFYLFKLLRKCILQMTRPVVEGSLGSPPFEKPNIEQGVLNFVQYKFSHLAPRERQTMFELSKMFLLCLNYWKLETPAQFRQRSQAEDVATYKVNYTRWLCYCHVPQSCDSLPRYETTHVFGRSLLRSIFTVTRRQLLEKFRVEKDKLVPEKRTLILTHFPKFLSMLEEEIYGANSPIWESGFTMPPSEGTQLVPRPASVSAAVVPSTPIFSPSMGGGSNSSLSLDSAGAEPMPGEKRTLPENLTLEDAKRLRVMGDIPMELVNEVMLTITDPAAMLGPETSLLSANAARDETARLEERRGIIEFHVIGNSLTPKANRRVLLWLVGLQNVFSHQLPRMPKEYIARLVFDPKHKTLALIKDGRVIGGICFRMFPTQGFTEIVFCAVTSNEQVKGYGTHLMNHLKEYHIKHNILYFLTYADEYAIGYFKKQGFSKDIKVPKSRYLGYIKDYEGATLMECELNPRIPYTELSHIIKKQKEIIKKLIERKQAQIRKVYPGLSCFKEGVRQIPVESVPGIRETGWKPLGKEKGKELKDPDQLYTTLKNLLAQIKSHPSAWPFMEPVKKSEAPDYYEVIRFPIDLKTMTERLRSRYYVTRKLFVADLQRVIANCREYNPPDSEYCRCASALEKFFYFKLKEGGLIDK

Activity [1] | Activity [2] | Activity [3] | Activity [10] | Activity [11] | SMILES | Activity (Saccharomyces cerevisiae [4]) | Activity (Saccharomyces cerevisiae [5]) | Activity (Saccharomyces cerevisiae [6]) | Activity (Saccharomyces cerevisiae [7]) | Activity (Saccharomyces cerevisiae [8]) | Activity (Saccharomyces cerevisiae [9]) | Activity (Saccharomyces cerevisiae [12]) | Activity (Saccharomyces cerevisiae [13]) | Activity (Saccharomyces cerevisiae [14])
Active | Active | – | – | – | C=CC/C=C\C/C=C\CCCCCCCc1cccc(O)c1C(=O)O | – | – | – | – | – | – | – | – | –
– | – | Active | inactive | Active | Clc1ccc(-c2csc(NN=C3CCCC3)n2)cc1 | 30% | Active | inactive | inactive | Active | Active | Active | inactive | Active
